Experiment [1] deals with Transcription factor p65 (Mus musculus) (UniProt Q04207). In words: Inhibition of LPS-stimulated DNA binding activity of NF-kappaB p65 in mouse RAW264.7 cells assessed as at 20 and 40 uM pre-treated for 6 hrs prior to LPS-challenge measured after 30 mins by ELISA method. The format is cell-based. An outline of the steps: (§1)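 Cells pretreated 6 h with compound, then stimulated 30 min with LPS (500 ng/mL). Nuclear fractions probed by Western blot for p50 and p65. NF-κB DNA binding in nuclear extracts measured by TransAM ELISA kit. Mean ± SD of three experiments.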
Sequence of Transcription factor p65 (Mus musculus) (Q04207 whole entry): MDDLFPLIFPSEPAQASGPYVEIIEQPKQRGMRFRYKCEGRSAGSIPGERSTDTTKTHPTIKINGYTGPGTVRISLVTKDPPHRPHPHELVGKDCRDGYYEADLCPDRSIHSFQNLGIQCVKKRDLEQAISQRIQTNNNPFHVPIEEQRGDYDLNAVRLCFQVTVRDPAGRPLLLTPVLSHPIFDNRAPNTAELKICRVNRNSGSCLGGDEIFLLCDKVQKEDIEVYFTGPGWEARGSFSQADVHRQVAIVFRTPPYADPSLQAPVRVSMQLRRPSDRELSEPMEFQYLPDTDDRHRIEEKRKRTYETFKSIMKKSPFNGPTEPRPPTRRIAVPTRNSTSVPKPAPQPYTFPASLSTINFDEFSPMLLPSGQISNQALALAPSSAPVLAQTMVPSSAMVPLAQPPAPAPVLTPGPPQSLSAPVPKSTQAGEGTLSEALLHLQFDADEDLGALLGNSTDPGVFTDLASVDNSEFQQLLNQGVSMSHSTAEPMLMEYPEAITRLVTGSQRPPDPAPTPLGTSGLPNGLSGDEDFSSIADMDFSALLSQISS
On the technique in general: An ELISA detects its analyte on a solid surface through an enzyme-linked reagent.

Experiment [2] deals with RAW264.7. In words: Antiinflammatory activity in LPS-stimulated mouse RAW264.7 cells assessed as reduction in nitrite production at 5 to 40 uM pre-treated for 6 hrs prior to LPS-challenge measured after 24 hrs by Griess reaction. In kind it is functional, cell-based. An outline of the steps:
(§2)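 RAW264.7 macrophages pretreated 6 h with compound, then stimulated 24 h with LPS (500 ng/mL). Nitrite in conditioned medium measured. PGE2 measured by commercial kit. iNOS and COX-2 read by Western blot in RIPA lysates (25 mM Tris-HCl pH 7.6, 150 mM NaCl, 1% NP-40, 1% deoxycholate, 0.1% SDS). Mean ± SD of three experiments.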

Experiment [3] concerns RAW264.7. In words: Antiinflammatory activity in LPS-stimulated mouse RAW264.7 cells assessed as reduction in PGE2 production at 5 to 40 uM pre-treated for 6 hrs prior to LPS-challenge measured after 24 hrs. The format is functional, cell-based. An outline of the steps:
as §2

The subject of experiment [4] is RAW264.7. Nature of the experiment: Reduction in iNOS expression in LPS-stimulated mouse RAW264.7 cells at 5 to 40 uM pre-treated for 6 hrs prior to LPS-challenge measured after 24 hrs by western blot analysis. The format is functional, cell-based. An outline of the steps:
as §2
On the technique in general: Immunoblotting shows a protein as a band on a membrane.

Experiment [5] concerns RAW264.7. Nature of the experiment: Reduction in COX2 expression in LPS-stimulated mouse RAW264.7 cells at 5 to 40 uM pre-treated for 6 hrs prior to LPS-challenge measured after 24 hrs by western blot analysis. The format is functional, cell-based. An outline of the steps:
as §2

In experiment [6] the test system is RAW264.7. Nature of the experiment: Reduction in TNF-alpha production in LPS-stimulated mouse RAW264.7 cells at 20 and 40 uM pre-treated for 6 hrs prior to LPS-challenge measured after 24 hrs. The format is functional, cell-based. Summed up:
(§3)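 RAW264.7 macrophages pretreated 6 h with compound, then given LPS (500 ng/mL) for 24 h. TNF-α, IL-1β and IL-6 protein measured by commercial kit (R&D Systems). mRNA levels measured by real-time PCR. Mean ± SD of three experiments; one-way ANOVA with Newman−Keuls test.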

The subject of experiment [7] is RAW264.7. Nature of the experiment: Reduction in IL-1beta production in LPS-stimulated mouse RAW264.7 cells at 20 and 40 uM pre-treated for 6 hrs prior to LPS-challenge measured after 24 hrs. In kind it is functional, cell-based. Summed up:
as §3

Experiment [8] relates to RAW264.7. In words: Reduction in IL6 production in LPS-stimulated mouse RAW264.7 cells at 20 and 40 uM pre-treated for 6 hrs prior to LPS-challenge measured after 24 hrs. In kind it is functional, cell-based. Summed up:
as §3

Experiment [9] concerns RAW264.7. Nature of the experiment: Reduction in TNF-alpha mRNA expression in LPS-stimulated mouse RAW264.7 cells at 20 and 40 uM pre-treated for 6 hrs prior to LPS-challenge measured after 24 hrs by real-time PCR analysis. The format is functional, cell-based. Summed up: as §3
A general note: Real-time PCR tracks product formation cycle by cycle.

In experiment [10] the test system is RAW264.7. In words: Reduction in IL-1beta mRNA expression in LPS-stimulated mouse RAW264.7 cells at 20 and 40 uM pre-treated for 6 hrs prior to LPS-challenge measured after 24 hrs by real-time PCR analysis. The format is functional, cell-based. An outline of the steps:
as §3

Experiment [11] concerns RAW264.7. Nature of the experiment: Reduction in IL6 mRNA expression in LPS-stimulated mouse RAW264.7 cells at 20 and 40 uM pre-treated for 6 hrs prior to LPS-challenge measured after 24 hrs by real-time PCR analysis. In kind it is functional, cell-based. An outline of the steps:
as §3

Experiment [12] relates to RAW264.7. In words: Inhibition of LPS-stimulated NF-kappaB p50 nuclear translocation in mouse RAW264.7 cells at 20 and 40 uM pre-treated for 6 hrs prior to LPS-challenge measured after 30 mins by western blot analysis. In kind it is cell-based. Summed up:
as §1

For experiment [13], the target named is Transcription factor p65 (Mus musculus) (UniProt Q04207). Nature of the experiment: Inhibition of LPS-stimulated NF-kappaB p65 nuclear translocation in mouse RAW264.7 cells at 20 and 40 uM pre-treated for 6 hrs prior to LPS-challenge measured after 30 mins by western blot analysis. The format is cell-based. An outline of the steps: as §1
In experiment [14] the target is T1, Nuclear factor erythroid 2-related factor 2 (Mus musculus) (UniProt Q60795).
T1 sequence (whole entry): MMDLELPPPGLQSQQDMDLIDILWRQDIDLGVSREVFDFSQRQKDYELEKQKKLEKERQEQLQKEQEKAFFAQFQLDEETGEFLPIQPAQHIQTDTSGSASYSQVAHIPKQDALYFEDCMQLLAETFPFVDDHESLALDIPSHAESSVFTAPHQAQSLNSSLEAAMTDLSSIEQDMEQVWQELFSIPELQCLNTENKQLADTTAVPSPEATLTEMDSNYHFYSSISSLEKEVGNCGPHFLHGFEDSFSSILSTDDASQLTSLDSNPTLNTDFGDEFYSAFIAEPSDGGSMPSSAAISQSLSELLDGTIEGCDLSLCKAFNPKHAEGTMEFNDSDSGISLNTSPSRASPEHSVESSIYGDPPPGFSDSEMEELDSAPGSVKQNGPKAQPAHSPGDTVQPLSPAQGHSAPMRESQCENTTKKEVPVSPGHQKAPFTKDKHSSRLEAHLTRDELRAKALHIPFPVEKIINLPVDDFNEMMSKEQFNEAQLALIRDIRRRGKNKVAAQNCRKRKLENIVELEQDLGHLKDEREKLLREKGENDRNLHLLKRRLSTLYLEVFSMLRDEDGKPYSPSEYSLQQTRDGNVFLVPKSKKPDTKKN
In words: Activation of Nrf2 in LPS-stimulated mouse RAW264.7 cells assessed as induction of HO-1 mRNA expression at 5 to 40 uM pre-treated for 6 hrs prior to LPS-challenge measured after 12 hrs. In kind it is cell-based. Summed up:
(§4)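 RAW264.7 macrophages incubated 12 h with compound (5−40 μM). HO-1 mRNA measured, and HO-1 protein by Western blot. Mean ± SD of three experiments; representative blots from three independent experiments.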

In experiment [15] the target is T1, Nuclear factor erythroid 2-related factor 2 (Mus musculus). In words: Increase in nuclear Nrf2 translocation in LPS-stimulated mouse RAW264.7 cells assessed as nuclear Nrf2 level at 20 and 40 uM measured up to 120 mins by Western blot analysis. The format is cell-based. Summed up: (§5)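 Cells exposed to compound at 40 μM for 0–120 min in 20 min steps. Nuclei separated from cytosol with PER-Mammalian Protein Extraction buffer plus protease inhibitor cocktail and 1 mM PMSF. Nuclear and cytoplasmic Nrf2 read by Western blot. Representative blots from three independent experiments.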

For experiment [16] the target is unchanged. In words: Increase in nuclear Nrf2 translocation in LPS-stimulated mouse RAW264.7 cells assessed as cytosolic Nrf2 level at 20 and 40 uM measured up to 120 mins by Western blot analysis. The format is cell-based. An outline of the steps:
as §5

The test system of experiment [17] is RAW264.7. In words: Antiinflammatory activity in LPS-stimulated mouse RAW264.7 cells assessed as reduction in TNF-alpha production at 20 and 40 uM pre-treated for 6 hrs prior to LPS-challenge measured after 24 hrs iin presence of HO-1 competitive inhibitor SnPP. The format is functional, cell-based. Summed up: (§6)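 RAW264.7 cells pretreated 6 h with compound (40 μM), with or without SnPP (50 μM), then stimulated 24 h with LPS (500 ng/mL). Nitrite in conditioned medium measured. PGE2, TNF-α, IL-1β and IL-6 measured by commercial kit (R&D Systems). iNOS and COX-2 read by Western blot. Mean ± SD of three experiments; one-way ANOVA with Newman−Keuls test.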

Experiment [18] concerns RAW264.7. In words: Antiinflammatory activity in LPS-stimulated mouse RAW264.7 cells assessed as reduction in IL-1beta production at 20 and 40 uM pre-treated for 6 hrs prior to LPS-challenge measured after 24 hrs in presence of competitive inhibitor of HO-1 SnPP. In kind it is functional, cell-based. Summed up: as §6
For experiment [19], the system named is RAW264.7. Nature of the experiment: Antiinflammatory activity in LPS-stimulated mouse RAW264.7 cells assessed as reduction in IL6 production at 20 and 40 uM pre-treated for 6 hrs prior to LPS-challenge measured after 24 hrs in presence of HO-1 competitive inhibitor SnPP. In kind it is functional, cell-based. Summed up: as §6
Experiment [20] concerns RAW264.7. Nature of the experiment: Reduction in iNOS expression in LPS-stimulated mouse RAW264.7 cells at 5 to 40 uM pre-treated for 6 hrs prior to LPS-challenge measured after 24 hrs by western blot analysis in presence of HO-1 competitive inhibitor SnPP by western blot analysis. In kind it is functional, cell-based. Summed up:
as §6

For experiment [21], the system named is RAW264.7. In words: Reduction in COX2 expression in LPS-stimulated mouse RAW264.7 cells at 5 to 40 uM pre-treated for 6 hrs prior to LPS-challenge measured after 24 hrs by western blot analysis in presence of HO-1 competitive inhibitor SnPP by western blot analysis. In kind it is functional, cell-based. Summed up:
as §6

Experiment [22] deals with T1, Nuclear factor erythroid 2-related factor 2 (Mus musculus). Nature of the experiment: Activation of Nrf2 in LPS-stimulated mouse RAW264.7 cells assessed as induction of HO-1 protein expression at 5 to 40 uM pre-treated for 6 hrs prior to LPS-challenge measured after 12 hrs by western blot analysis. The format is cell-based. An outline of the steps: as §4
Experiment [23] has as its system RAW264.7. In words: Antiinflammatory activity in LPS-stimulated mouse RAW264.7 cells assessed as reduction in PGE2 production at 5 to 40 uM pre-treated for 6 hrs prior to LPS-challenge measured after 24 hrs in presence of HO-1 competitive inhibitor SnPP.
For experiment [24], the system named is RAW264.7. In words: Antiinflammatory activity in LPS-stimulated mouse RAW264.7 cells assessed as reduction in nitrite production at 5 to 40 uM pre-treated for 6 hrs prior to LPS-challenge measured after 24 hrs in presence of HO-1 competitive inhibitor SnPP by Griess reaction.

Active and inactive are the calls of the source. The rule behind the calls is not given here.

For `Cc1nc(Cc2ccc(N(C)C=O)cc2)c(C)nc1Cc1ccc(N(C)C=O)cc1`, the inhibition entry (in experiment [1]; in the experiment on RAW264.7 [12]; in experiment [13]) was “Active” throughout. For the same molecule, the Activity entry in the experiment with RAW264.7 [2], with RAW264.7 [3], in the experiment with RAW264.7 [4], in the experiment on RAW264.7 [5], in the experiment on RAW264.7 [6] and with RAW264.7 [7] was “Dose-dependent effect” in each case. In addition, the Activity result with RAW264.7 [8], in the experiment with RAW264.7 [9], in the experiment with RAW264.7 [10] and in the experiment on RAW264.7 [11] was “Dose-dependent effect” in each case. In addition, the outcome in experiment [14], in experiment [15], in [16] and in [22] was Active. Further, the result with RAW264.7 [17], in the experiment on RAW264.7 [18], in the experiment on RAW264.7 [19], in the experiment on RAW264.7 [20], in the experiment with RAW264.7 [21] and in the experiment on RAW264.7 [23] was inactive. Moreover, the result with RAW264.7 [24] was inactive.

Source of the values: ChEMBL document CHEMBL4477190, “Marine-Derived Secondary Metabolite, Griseusrazin A, Suppresses Inflammation through Heme Oxygenase-1 Induction in Activated RAW264.7 Macrophages” (J Nat Prod, 2016).
